Experiment [1] is described as follows: Compound was evaluated for pKi. Put shortly:
(§1)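 Rat brain homogenate membranes (15 mg wet tissue) in 50 mmol Tris-HCl, pH 7.4 at 2 °C, with NaCl, KCl, MgCl₂ and CaCl₂. Incubated 75 min at 2 °C with 2 nmol [³H]-cytisine. Separated by GF/C filtration. Nonspecific binding defined with […] (–)-nicotine bitartrate. Ki calculated by Cheng-Prusoff using Kd 1.5 nmol.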

Experiment [2] relates to Mus musculus. Kind of experiment: Effect(%) respect to that of 5 ug/kg of morphine injected intracerebroventricularly. It counts as functional. The method in brief:
(§2)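 Mouse hot-plate test with compounds given icv. Minimum analgesic dose recorded; efficacy expressed relative to 5 μg morphine icv. Nicotinic origin of analgesia tested by reversal with mecamylamine 2 mg/kg i.p.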

In experiment [3] the test system is Mus musculus. Briefly: Minimal analgesic dose of compound injected intracerebroventricularly. It counts as functional. Put shortly:
as §2

Experiment [4] has as its target Neuronal acetylcholine receptor; alpha4/beta2 (Rattus norvegicus, UniProt P09483+P12390). Briefly: Binding affinity against nicotinic receptors from rat brain using [3H]cytisine as radioligand. The method in brief:
as §1

The target in experiment [5] is Neuronal acetylcholine receptor subunit alpha-7 (Rattus norvegicus, UniProt Q05941). Kind of experiment: compound was evaluated for pKi.
Sequence of Neuronal acetylcholine receptor subunit alpha-7 (Q05941 whole entry): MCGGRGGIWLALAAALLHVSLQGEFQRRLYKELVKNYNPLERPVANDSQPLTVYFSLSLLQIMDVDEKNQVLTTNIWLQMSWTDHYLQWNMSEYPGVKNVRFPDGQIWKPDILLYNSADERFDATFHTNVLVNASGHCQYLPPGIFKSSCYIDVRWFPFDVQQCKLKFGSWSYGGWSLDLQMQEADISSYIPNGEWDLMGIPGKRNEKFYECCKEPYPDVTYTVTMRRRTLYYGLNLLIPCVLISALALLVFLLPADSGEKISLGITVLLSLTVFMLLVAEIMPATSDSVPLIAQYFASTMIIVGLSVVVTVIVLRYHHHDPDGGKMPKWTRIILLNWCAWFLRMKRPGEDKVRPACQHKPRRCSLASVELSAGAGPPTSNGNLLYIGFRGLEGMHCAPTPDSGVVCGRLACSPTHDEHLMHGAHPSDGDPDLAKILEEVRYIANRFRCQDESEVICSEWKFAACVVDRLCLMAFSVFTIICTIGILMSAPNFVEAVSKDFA

Sequence of Neuronal acetylcholine receptor; alpha4/beta2 (P09483 whole entry): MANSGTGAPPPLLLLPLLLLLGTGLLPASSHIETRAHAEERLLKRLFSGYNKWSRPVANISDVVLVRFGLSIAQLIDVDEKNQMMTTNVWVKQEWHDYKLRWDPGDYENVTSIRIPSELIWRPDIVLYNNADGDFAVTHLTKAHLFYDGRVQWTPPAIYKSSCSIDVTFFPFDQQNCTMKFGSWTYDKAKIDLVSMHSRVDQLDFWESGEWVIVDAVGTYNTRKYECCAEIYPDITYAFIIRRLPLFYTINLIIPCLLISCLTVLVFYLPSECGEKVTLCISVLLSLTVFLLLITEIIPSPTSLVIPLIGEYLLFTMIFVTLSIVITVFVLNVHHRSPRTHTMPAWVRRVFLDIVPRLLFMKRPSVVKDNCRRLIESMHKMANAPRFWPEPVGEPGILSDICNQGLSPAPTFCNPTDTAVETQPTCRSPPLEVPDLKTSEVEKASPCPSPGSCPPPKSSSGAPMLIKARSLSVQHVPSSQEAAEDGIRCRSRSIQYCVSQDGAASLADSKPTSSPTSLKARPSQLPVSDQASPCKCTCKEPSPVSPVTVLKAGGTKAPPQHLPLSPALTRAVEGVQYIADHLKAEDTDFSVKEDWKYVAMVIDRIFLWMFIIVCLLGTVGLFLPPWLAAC
Sequence of Neuronal acetylcholine receptor; alpha4/beta2 (P12390 whole entry): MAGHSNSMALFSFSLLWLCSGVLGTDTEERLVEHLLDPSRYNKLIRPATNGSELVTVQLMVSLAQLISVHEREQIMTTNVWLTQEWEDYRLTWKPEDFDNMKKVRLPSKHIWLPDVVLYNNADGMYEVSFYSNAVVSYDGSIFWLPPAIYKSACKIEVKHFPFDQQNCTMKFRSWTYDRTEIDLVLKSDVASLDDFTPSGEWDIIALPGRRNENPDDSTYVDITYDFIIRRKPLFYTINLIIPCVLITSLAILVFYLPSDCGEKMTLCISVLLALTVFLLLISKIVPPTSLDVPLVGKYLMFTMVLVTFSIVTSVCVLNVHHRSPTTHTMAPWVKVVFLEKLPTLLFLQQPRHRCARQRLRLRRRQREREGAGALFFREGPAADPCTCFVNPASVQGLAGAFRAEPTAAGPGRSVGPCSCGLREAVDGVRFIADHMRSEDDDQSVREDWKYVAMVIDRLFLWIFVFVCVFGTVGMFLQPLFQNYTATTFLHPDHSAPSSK

One may read the Ki as the equilibrium dissociation constant of an inhibitor or competing ligand from its target. As to `O=C(O)C(=O)O.c1cncc(N2CCNCC2)c1`, the “Log Ki” value in experiment [1] is recorded as -7.05. The compound further had an Efficacy in the experiment on Mus musculus [2] of 51.1%. The M.A.D in the experiment with Mus musculus [3] came to 50 µg/kg. The Ki in experiment [4] was 0.09 µM. For the compound `CN1CCN(c2cccc(F)c2)CC1.O=C(O)C(=O)O`, the “Log Ki” value in experiment [1] was -5.19. In experiment [4], this compound came in with a Ki of 6.5 µM. In turn, `CC(=O)c1ccc(N2CCNCC2)cc1` displayed an inhibition constant Ki in experiment [4] above 10 µM. `CC(=O)Nc1cccc(N2CCN(C)CC2)c1` gave an inhibition constant Ki in experiment [4] above 10 µM. On the same count and under the same terms, under `Cc1cccc(N2CCN(C)CC2)c1` stands above 10 µM; under `O=[N+]([O-])c1cccc(N2CCNCC2)c1`, above 10 µM. Take `Fc1cccc(N2CCNCC2)c1`: the inhibition constant Ki in experiment [4] was above 10 µM. Take `CN1CCN(c2cccc(C#N)c2)CC1`: the inhibition constant Ki in experiment [4] was above 10 µM. Take `CN1CCN(c2ccc(O)cc2)CC1`: the Ki in experiment [4] is above 10 µM.

The compound `CN1CCN(c2cccc(O)c2)CC1` yielded a Ki in experiment [4] above 10 µM. The compound `c1cc2c(cc1N1CCNCC1)OCO2` gave a Ki in experiment [4] above 10 µM. On to `FC(F)(F)c1cccc(N2CCNCC2)c1`, for which, in experiment [4], the Ki was above 10 µM.

For `C[N+]1(C)CCN(c2ccc3c(c2)OCO3)CC1.[I-]`, the “Log Ki” value in experiment [1] is given as -6.17. For the same compound, in experiment [4], the inhibition constant (Ki) came to 0.672 µM. Take `CN1CCN(c2cccc(N)c2)CC1`: in experiment [1], the “Log Ki” value is listed as -6.74. The compound also yielded a Ki in experiment [4] of 0.18 µM. For `Cc1ccccc1N1CCN(C)CC1`, in experiment [4], the Ki is above 10 µM. Consider `CN1CCN(C2=CC(=O)CC2)CC1`, for which, in experiment [4], the Ki is above 10 µM.

In experiment [4], `CN1CCN(C2=CC(=O)CCC2)CC1` registered an inhibition constant (Ki) above 10 µM. In experiment [4], `CC(=O)c1ccc(N2CCN(C)CC2)cc1` displayed a Ki above 10 µM. As to `CN1CCN(c2cccc(C(F)(F)F)c2)CC1`, the Ki in experiment [4] was above 10 µM. Regarding `CN1CCN(c2ccc3c(c2)OCO3)CC1`, the Ki in experiment [4] was above 10 µM.

With `CN1CC=C(c2ccccc2)CC1`, the inhibition constant (Ki) in experiment [4] is above 10 µM. Turning to `CN1CCN(c2cccnn2)CC1.O=C(O)C(=O)O`, in experiment [1], the “Log Ki” value is on record as -6.41. In experiment [4], this compound displayed a Ki of 0.386 µM. In experiment [4], `c1cc(N2CCNCC2)ccn1` showed a Ki above 10 µM. For `Fc1ccc(N2CCNCC2)cc1`, the Ki in experiment [4] is above 10 µM.

In the case of `CN1CCN(c2ccc([N+](=O)[O-])cc2)CC1`, in experiment [4], the inhibition constant Ki is above 10 µM.

Compound `CN1CCN(c2ccc(F)cc2)CC1` registered an inhibition constant Ki in experiment [4] above 10 µM.

On to `CC(=O)Oc1cccc(N2CCN(C)CC2)c1`, for which the values for the inhibition constant (Ki) in experiment [5] and in experiment [4] were 0.794 µM and 0.8 µM, respectively. Compound `CN1CCN(c2ccc(N)cc2)CC1` yielded a Ki in experiment [4] above 10 µM. For the compound `CN1CCN(c2cccc(Cl)c2)CC1`, in experiment [4], the inhibitory constant (Ki) was above 10 µM. Regarding `CN1CCC(c2ccccc2)CC1`, the Ki in experiment [4] was above 10 µM. Consider `CN1CC=C(c2cccnc2)CC1.Cl`, for which the Efficacy in the experiment on Mus musculus [2] is given as 36.5%. The same compound displayed a M.A.D in the experiment on Mus musculus [3] of 1 µg/kg.
